Article PMC11223228 (ACS Omega, 2024)

Biological target: T1, EhPSP (Entamoeba histolytica, UniProt N9V397)
T1 sequence (N9V397 1-205): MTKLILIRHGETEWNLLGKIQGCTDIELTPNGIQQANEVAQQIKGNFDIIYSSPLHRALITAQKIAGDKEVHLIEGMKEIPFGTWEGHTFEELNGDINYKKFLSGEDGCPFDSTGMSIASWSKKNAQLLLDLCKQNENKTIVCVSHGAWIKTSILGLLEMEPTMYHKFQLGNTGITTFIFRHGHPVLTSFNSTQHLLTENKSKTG
Assay: In vitro enzyme inhibition assay of EhPSP phosphatase activity
Assay type: biochemical
Conditions: for inhibition of enzymatic activity (in words): 21 compounds tested
Method in brief: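 Recombinant C-terminal 6X-His EhPSP, expressed in E. coli BL21 (DE3) and purified by Ni-NTA then size exclusion. Reaction in 50 mM HEPES-NaOH pH 8.0, 1 mM DTT, 1 mM EDTA, 25 μg enzyme. Compound preincubated 10 min RT, then OPLS added and run 2−5 min RT. Stopped with malachite green, A630 of released phosphate. % inhibition vs no-compound control, IC50 from log-concentration curve.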

| SMILES | inhibition of enzymatic activity (in words) | IC50 (IC50, OPLS 2.0 mM, compound 20 nM to 500 μM) [µM] |
| --- | --- | --- |
| O=S(=O)(O)c1ccc2c(S(=O)(=O)O)cccc2c1 [AE-562/12222184, 1,6-naphthalenedisulfonic acid] | displayed the inhibition of enzymatic activity | – |
| Cc1nc2ccc(CN(C)c3ccc(C(=O)N[C@@H](CCC(=O)O)C(=O)O)s3)cc2c(=O)[nH]1 [Raltitrexed, (2S)-2-[[5-[methyl-[(2-methyl-4-oxo-3H-quinazolin-6-yl)methyl]amino]thiophene-2-carbonyl]amino]pentanedioic acid] | displayed the inhibition of enzymatic activity | ~368 |
